# Test results from ChEMBL document CHEMBL5696442, “Discovery of type II inhibitors of TGFβ-activated kinase 1 (TAK1) and mitogen-activated protein kinase kinase kinase kinase 2 (MAP4K2)” (J Med Chem, 2015).
# Legend:
# [1] = target: Ephrin type-A receptor 8 (Homo sapiens) (UniProt P29322); assay: Inhibition of EPHA8 (unknown origin) at 10 uM by Ambit Kinomescan binding assay relative to control
# [2] = target: Rho-associated protein kinase 1 (Homo sapiens) (UniProt Q13464); assay: Inhibition of ROCK1 Lys2 labeling site in human A-375 cells at 0.5 uM by KiNativ Profiling analysis relative to control; type: cell-based
# Sequence of Rho-associated protein kinase 1 (Homo sapiens) (Q13464 2-1354 limits assumed): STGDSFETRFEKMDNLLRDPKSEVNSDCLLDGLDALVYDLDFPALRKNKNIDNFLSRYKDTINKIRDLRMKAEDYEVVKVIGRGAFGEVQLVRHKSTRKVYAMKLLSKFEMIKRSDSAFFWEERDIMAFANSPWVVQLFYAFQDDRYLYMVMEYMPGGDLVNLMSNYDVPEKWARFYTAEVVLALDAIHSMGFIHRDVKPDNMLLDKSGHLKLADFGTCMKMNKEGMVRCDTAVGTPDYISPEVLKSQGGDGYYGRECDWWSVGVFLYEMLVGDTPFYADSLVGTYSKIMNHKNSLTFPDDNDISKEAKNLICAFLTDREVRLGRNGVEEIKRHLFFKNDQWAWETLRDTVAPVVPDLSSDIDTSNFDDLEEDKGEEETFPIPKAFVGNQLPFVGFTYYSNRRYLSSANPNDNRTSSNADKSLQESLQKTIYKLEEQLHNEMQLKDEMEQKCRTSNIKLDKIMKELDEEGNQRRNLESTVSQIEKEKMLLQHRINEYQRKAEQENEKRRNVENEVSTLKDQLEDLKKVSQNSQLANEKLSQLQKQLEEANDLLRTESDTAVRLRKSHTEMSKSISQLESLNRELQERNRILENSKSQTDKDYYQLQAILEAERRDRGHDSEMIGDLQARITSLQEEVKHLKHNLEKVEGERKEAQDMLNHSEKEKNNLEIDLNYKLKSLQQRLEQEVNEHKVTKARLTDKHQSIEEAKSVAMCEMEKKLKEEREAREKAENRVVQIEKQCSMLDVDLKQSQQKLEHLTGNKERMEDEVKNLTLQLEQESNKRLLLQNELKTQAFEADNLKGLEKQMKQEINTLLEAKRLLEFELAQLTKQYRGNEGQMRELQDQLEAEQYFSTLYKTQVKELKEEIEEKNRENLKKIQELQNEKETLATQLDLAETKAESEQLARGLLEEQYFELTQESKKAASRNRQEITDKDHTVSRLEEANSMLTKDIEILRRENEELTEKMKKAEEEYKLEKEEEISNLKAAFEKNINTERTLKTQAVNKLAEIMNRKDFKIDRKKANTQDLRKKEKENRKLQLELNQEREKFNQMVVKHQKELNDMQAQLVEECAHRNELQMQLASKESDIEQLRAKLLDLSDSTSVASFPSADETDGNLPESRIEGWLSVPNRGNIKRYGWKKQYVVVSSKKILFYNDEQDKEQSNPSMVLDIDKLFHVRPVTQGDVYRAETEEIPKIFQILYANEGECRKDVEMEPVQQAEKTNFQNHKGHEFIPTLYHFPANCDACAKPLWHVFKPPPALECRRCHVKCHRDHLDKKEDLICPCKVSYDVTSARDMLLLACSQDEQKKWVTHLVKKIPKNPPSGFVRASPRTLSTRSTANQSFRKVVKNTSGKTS
# Outline: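 Live A375 melanoma cells were treated with compound at 5 or 0.5 μM, then lysed. Lysates were labeled with a lysine-reactive ATP or ADP-biotin probe. Read-out was the compound's protection of kinase labeling sites from probe labeling (KiNativ).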
# [3] = target: Tyrosine-protein kinase JAK1 (Homo sapiens) (UniProt P23458); assay: Inhibition of JAK1 Domain 2 ACT labeling site harbouring IGDFGLTKAIETDKEYYTVK in human Huh-7 cells at 1 uM by KiNativ Profiling analysis relative to control; type: cell-based
# Sequence of Tyrosine-protein kinase JAK1 (Homo sapiens) (P23458 whole entry, the tested form may be a part): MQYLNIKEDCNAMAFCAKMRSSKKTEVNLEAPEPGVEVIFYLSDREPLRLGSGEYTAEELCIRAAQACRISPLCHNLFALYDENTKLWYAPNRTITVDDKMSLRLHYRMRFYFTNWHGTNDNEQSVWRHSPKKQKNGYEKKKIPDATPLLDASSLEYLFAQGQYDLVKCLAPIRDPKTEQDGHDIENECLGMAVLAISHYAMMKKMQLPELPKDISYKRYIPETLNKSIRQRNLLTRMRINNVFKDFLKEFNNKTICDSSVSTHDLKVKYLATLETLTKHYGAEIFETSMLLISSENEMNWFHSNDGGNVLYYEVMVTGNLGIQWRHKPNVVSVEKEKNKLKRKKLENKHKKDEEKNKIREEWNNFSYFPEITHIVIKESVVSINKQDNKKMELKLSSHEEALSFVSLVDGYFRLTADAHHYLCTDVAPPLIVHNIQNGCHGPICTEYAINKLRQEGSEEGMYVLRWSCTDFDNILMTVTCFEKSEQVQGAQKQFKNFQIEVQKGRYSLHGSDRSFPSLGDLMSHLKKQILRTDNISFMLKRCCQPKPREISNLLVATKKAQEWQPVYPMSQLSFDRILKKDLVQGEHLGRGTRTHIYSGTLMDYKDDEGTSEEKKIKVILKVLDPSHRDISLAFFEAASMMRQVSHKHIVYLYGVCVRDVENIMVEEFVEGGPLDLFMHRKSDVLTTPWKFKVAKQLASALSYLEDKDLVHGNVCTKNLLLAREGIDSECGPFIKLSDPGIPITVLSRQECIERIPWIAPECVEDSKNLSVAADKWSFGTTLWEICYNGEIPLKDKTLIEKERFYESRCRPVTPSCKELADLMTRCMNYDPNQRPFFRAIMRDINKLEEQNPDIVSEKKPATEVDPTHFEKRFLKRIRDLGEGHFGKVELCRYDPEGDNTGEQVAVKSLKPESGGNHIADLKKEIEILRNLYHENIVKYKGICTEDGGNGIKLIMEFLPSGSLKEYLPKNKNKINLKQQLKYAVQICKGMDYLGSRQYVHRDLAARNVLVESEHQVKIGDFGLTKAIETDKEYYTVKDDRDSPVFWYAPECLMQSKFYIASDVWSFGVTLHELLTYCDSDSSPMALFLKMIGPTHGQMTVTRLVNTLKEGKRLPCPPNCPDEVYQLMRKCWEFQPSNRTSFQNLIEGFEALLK
# [4] = target: T1, Dual specificity mitogen-activated protein kinase kinase 6 (Homo sapiens) (UniProt P52564); assay: Inhibition of MAP2K6 ACT labeling site in human Huh-7 cells at 1 uM by KiNativ Profiling analysis relative to control; type: cell-based
# T1 sequence (whole entry): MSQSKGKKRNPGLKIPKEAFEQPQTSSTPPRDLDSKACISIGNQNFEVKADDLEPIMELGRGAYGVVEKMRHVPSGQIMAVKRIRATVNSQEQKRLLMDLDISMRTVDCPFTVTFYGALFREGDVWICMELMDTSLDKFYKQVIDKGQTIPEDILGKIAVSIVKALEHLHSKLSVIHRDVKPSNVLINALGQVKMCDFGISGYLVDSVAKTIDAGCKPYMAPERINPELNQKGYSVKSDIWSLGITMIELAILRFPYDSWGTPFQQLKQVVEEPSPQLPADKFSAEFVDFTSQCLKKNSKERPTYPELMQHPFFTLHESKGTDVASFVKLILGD
# [5] = target: T2, Serine/threonine-protein kinase TAO2 (Homo sapiens) (UniProt Q9UL54); assay: Inhibition of TAOK2 (unknown origin) at 1 uM by Ambit Kinomescan binding assay relative to control
# T2 sequence (whole entry): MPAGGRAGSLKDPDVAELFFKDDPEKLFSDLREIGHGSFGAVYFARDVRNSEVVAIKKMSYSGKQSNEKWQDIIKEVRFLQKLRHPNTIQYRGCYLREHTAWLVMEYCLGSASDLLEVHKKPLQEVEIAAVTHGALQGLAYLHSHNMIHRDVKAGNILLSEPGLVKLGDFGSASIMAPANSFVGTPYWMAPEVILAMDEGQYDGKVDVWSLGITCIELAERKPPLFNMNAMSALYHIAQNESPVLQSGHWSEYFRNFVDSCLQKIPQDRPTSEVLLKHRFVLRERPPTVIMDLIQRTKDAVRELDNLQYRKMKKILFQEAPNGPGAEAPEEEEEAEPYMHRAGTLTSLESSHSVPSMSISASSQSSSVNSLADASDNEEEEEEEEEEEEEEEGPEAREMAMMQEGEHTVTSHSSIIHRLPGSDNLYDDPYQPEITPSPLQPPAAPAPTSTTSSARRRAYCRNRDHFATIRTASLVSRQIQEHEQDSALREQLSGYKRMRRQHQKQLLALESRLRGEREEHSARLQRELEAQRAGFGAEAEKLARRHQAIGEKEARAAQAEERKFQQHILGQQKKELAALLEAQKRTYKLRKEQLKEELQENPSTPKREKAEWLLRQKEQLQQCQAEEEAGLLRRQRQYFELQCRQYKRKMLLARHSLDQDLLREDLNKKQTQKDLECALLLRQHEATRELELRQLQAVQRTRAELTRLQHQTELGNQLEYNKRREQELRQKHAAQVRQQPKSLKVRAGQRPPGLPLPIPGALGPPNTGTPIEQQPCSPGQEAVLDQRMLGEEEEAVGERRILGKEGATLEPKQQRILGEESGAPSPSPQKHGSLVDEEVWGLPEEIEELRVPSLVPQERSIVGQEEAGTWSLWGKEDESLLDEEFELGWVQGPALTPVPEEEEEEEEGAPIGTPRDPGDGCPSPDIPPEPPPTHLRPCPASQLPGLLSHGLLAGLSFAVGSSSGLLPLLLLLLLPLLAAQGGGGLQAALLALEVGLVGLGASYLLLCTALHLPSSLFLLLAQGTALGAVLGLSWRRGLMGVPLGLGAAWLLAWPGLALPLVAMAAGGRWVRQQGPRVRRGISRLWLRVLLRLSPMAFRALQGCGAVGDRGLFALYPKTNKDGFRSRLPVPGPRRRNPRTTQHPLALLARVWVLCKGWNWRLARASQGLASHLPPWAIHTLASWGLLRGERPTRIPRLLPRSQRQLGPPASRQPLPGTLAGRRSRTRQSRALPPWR
# [6] = target: Cyclin-dependent kinase 17 (Homo sapiens) (UniProt Q00537); assay: Inhibition of PCTAIRE2 Lys1 labeling site harbouring SKLTENLVALKEIRLEHEEGAPCTAIR in human A-375 cells at 0.05 uM by KiNativ Profiling analysis relative to control; type: cell-based
# Sequence of Cyclin-dependent kinase 17 (Homo sapiens) (Q00537 whole entry, looked up): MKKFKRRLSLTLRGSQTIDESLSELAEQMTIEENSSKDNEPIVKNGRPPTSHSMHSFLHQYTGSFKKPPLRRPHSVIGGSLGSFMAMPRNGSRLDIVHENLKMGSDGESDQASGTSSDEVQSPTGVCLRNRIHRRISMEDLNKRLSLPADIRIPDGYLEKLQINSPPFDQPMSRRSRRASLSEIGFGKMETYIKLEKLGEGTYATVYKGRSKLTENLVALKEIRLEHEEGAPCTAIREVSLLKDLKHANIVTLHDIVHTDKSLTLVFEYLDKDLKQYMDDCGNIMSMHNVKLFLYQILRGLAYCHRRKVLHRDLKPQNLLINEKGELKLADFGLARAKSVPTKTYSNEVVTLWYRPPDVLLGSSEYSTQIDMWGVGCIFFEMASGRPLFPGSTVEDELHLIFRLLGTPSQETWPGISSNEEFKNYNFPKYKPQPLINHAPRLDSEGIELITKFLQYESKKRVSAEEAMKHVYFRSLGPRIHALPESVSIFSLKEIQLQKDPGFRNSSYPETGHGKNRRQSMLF
# [7] = target: Serine/threonine-protein kinase MRCK gamma (Homo sapiens) (UniProt Q6DT37); assay: Inhibition of DMPK2 (unknown origin) at 1 uM by Ambit Kinomescan binding assay relative to control; values are per cent of control
# Sequence of Serine/threonine-protein kinase MRCK gamma (Homo sapiens) (Q6DT37 whole entry): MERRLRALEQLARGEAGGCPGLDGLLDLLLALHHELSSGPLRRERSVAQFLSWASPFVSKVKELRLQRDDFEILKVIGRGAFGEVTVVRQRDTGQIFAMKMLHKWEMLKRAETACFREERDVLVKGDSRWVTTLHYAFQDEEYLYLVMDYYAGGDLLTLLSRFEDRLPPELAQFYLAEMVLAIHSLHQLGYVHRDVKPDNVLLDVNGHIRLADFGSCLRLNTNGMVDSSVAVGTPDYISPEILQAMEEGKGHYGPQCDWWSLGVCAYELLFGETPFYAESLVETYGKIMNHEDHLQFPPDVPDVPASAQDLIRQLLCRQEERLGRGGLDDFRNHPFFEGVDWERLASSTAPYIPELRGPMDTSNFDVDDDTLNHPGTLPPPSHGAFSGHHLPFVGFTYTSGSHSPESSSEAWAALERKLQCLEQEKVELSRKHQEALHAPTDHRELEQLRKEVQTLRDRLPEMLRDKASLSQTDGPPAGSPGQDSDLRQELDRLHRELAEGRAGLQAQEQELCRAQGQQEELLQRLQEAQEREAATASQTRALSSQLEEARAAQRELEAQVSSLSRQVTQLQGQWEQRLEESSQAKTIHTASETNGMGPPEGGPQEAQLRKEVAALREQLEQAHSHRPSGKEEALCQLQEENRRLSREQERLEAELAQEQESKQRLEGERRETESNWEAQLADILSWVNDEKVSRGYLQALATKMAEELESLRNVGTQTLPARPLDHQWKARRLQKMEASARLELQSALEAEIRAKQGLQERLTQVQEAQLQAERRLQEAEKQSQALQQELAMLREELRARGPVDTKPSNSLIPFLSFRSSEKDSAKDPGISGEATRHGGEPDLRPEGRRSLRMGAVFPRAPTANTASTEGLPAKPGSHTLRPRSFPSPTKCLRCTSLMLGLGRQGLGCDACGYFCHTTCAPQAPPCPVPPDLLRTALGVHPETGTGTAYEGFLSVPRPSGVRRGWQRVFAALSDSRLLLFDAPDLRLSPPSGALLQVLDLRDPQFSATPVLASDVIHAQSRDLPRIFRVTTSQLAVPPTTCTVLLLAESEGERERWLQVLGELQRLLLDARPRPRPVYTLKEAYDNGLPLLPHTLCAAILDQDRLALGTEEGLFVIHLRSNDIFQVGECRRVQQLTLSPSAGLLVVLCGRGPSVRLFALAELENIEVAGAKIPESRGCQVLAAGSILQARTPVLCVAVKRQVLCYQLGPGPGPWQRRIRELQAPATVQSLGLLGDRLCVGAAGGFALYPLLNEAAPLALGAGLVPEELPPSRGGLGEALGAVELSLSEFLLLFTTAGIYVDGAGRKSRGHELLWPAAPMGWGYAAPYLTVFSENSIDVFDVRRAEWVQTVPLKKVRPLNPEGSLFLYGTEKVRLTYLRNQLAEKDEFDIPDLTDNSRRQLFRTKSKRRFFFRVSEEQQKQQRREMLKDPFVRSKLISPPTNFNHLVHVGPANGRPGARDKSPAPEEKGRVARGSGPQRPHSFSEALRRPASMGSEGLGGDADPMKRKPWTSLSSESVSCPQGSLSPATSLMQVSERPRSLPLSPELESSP
# [8] = target: Dual specificity mitogen-activated protein kinase kinase 1 (Homo sapiens) (UniProt Q02750); assay: Inhibition of MAP2K1 Lys2 labeling site harbouring DVKPSNILVNSR in human Huh-7 cell lysate at 1 uM by KiNativ Profiling analysis relative to control; type: subcellular
# Sequence of Dual specificity mitogen-activated protein kinase kinase 1 (Homo sapiens) (Q02750 whole entry): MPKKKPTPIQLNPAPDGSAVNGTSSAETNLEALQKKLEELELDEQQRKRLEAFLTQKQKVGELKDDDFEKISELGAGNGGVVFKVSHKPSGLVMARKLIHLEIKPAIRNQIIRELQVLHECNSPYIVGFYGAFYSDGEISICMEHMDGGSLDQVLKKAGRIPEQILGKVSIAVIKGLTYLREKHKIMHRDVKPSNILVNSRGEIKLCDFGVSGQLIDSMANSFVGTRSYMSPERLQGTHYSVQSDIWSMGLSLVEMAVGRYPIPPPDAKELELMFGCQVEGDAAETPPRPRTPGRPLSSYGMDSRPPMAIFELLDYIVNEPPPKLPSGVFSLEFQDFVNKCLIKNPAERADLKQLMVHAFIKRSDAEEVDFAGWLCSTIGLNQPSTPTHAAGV
smiles,measurement,setting,value
CCN1CCN(Cc2ccc(NC(=O)c3ccc(C)c(Oc4ccnc5[nH]ccc45)c3)cc2C(F)(F)F)CC1,inhibition,[1],0.1%
same,inhibition,[2],2.3%
same,inhibition,[3],-6.4%
same,inhibition,[4],9.2%
CCN1CCN(Cc2ccc(NC(=O)c3ccc(C)c(/C=C/c4cnc5[nH]ccc5c4OC)c3)cc2C(F)(F)F)CC1,inhibition,[5],16%
same,inhibition,[6],2.7%
same,residual activity,[7],76%
CNc1cc(Oc2cc(C(=O)Nc3cc(N4CCN(C)CC4)cc(C(F)(F)F)c3)ccc2C)ncn1,inhibition,[8],15.6%
